APP transl inh: APP translation inhibition; SH-SY5Y APP 5'UTR-luciferase reporter, luminescence; inhibition, % at 2 µM; hit rate 0.82% among 190,000;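 active = inhibition above a set limit, derived from the sample mean plus 3 SD, cut at about 45% in these data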
BaF3 parental: counter-screen for JAK2V617F inhibitors: parental Ba/F3 viability inhibitors; CellTiter-Glo ATP luminescence; inhibition, % at 5.6 µM; hit rate 1.1% among 220,000; AID 1486;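 active = inhibition above a per-campaign cutoff, the mean inhibition of all tested compounds plus 3 SD, cut at about 27% in these data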;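 note: 0% = DMSO wells and 100% = JAK Inhibitor I control wells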
Ba/F3 V617F tox: lowers viability of Ba/F3 cells expressing EpoR and JAK2V617F. ATP luminescence. inhibition, % at 5.6 µM. hit rate 1.1% among 220,000. AID 1446;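 active = inhibition above the campaign mean plus 3 SD over all tested compounds, cut at about 24% in these data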;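 note: cytokine-independent growth of Ba/F3 cells driven by EpoR plus mutant JAK2; 0% = DMSO-treated cells and 100% = JAK inhibitor I control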
bCat nuc transl: beta-catenin nuclear translocation modulation. HeLa beta-catenin nuclear translocation, immunofluorescence imaging. hit rate 0.3% among 190,000. nuclear translocation activity, % at 5 µM;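 active = nuclear translocation activity above 50% at 5 µM, with a well cell count of 50 or more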;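 note: per-cell ratio of nuclear to cytoplasmic median beta-catenin stain intensity; plate controls were DMSO negative control for no effect and GSK-3 inhibitor IX positive control for full effect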
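Test system: human HeLa cell line; Doses: 5 µM primary, 0.02–20 µM confirmation; Incubation: 24 h compound exposure, 37°C; Detection: beta-catenin immunofluorescence imaging with DAPI; Read-out: beta-catenin nuclear/cytoplasmic ratio, % activation.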
MT stabilizer: microtubule stabilization, imaging screen; HeLa tubulin immunostaining HCS, 24 h; share of cells brighter than vehicle mean+2SD; % tubulin-high responders, % at 10 µM; hit rate 0.83% among 200,000;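 active = plate Z-score above 3 for both tubulin-high and condensed-nucleus cell shares, with cell loss under 80%, at 10 µM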;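 note: anti alpha tubulin signal scored within the nucleus-defined area of each cell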
L major viab: Leishmania major promastigote growth inhibition; Leishmania major promastigotes, resazurin fluorescence viability; inhibition, % at 10 µM; hit rate 9% among 200,000; in the data active = inhibition above about 50%;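 note: promastigotes grown with compound for 44 hours at 28 °C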
* hit, by the source's call; . = no result given. Most compounds without a hit are left out; they make up all but 9.6% or so of the library.

SMILES | APP transl inh | BaF3 parental | Ba/F3 V617F tox | bCat nuc transl | MT stabilizer | L major viab
O=C(NCCN1CCOCC1)Nc1ccccc1 | . | 0.4 | -2.9 | -7.3 | 2.8 | -5.0
O=C(Nc1ccc(S(=O)(=O)Nc2nccs2)cc1)c1cnc(Cl)c(Cl)c1 | . | 4.9 | -3.6 | 0.7 | . | .
Cc1cc([N+](=O)[O-])nn1Cc1ccc(C(=O)N/N=C/c2ccc(F)cc2)cc1 | . | -2.5 | 1.1 | -0.6 | . | .
N=C1C(c2ccccc2)=C(O)CN1c1cccc(S(=O)(=O)N2CCOCC2)c1 | . | 3.2 | -2.6 | -0.9 | . | .
Cc1ccccc1NC(=O)C1CC(=O)N(c2ccc3c4c(cccc24)CC3)C1 (stereo not drawn) | -6.5 | 5.4 | -0.5 | . | 1.9 | -4.9
O=C(NCCc1ccccc1)C1CCCN1C(=O)Nc1ccc(F)cc1 (stereo not drawn) | 17.6 | 3.9 | 0.1 | -4.1 | 4.2 | 12.5
Cc1cc(N)c(-n2cc3c(=O)n(C)c(=O)n(C)c3c2)cc1C | -41.7 | 6.3 | 2.4 | -0.5 | 4.3 | 62.3*
O=C(c1ccc(Cl)c([N+](=O)[O-])c1)N1CCN(Cc2ccc3c(c2)OCO3)CC1 | -9.3 | 8.4 | -0.8 | 4.4 | 1.7 | 82.1*
O=c1cc(CCl)nc2sc3ccccc3n12 | 2.2 | 7.0 | 5.1 | -1.0 | 3.5 | 41.0
Cc1ccc(NC(=O)C(=O)NCCOc2ccccc2Cl)cc1 | 15.4 | 3.6 | -4.6 | -1.7 | 4.4 | -4.4
CC[n+]1c(/C=C2\Sc3ccccc3N2C)ccc2cccc(C)c21 | 51.9* | 104.1* | 101.9* | 5.0 | 67.3 | 100.5*
CC1Cc2ccccc2N1S(=O)(=O)c1cccc2nsnc12 (stereo not drawn) | 3.6 | 4.0 | 3.2 | -1.7 | 6.3 | 10.5
COc1ccc(/C=C2/SC(=O)N(CCNC(=O)C3CCCN3C(=O)c3cccs3)C2=O)cc1 (stereo not drawn) | 6.6 | 3.0 | -1.0 | . | 4.2 | 76.0*
CCOC(=O)c1nnn(-c2nonc2N)c1CS(=O)(=O)c1ccccc1 | 5.6 | -1.5 | 2.5 | -0.9 | 3.7 | -0.7
Oc1ccc(Br)cc1/C=N/Nc1ncc(-c2ccccc2)cn1 | 3.8 | 0.4 | -4.8 | 5.0 | 5.3 | -8.7
CCc1ccc(CNCc2ccc(F)cc2)cc1 | -9.9 | 3.8 | 2.4 | 4.1 | 3.2 | 70.8*
COc1ccc(C(=O)N2CCCC(CCC(=O)NCc3ccc(F)c(F)c3)C2)o1 (stereo not drawn) | -18.2 | 7.8 | -0.4 | 0.5 | 1.6 | -6.6
COc1cccc(C(=O)Oc2c(CN3CCOCC3)cc(Cl)c3cccnc23)c1 | 37.9 | 2.3 | -0.8 | -1.0 | 3.4 | 100.3*
CCCCN=c1sc(C(=O)OC)cc(=O)n1CCCC | 7.3 | 2.8 | -0.7 | 0.5 | 5.0 | 4.6
Cc1ccccc1C1C(C#N)=C2N=C(N)c3c(sc4c3CCCCC4)N2C2=C1C(=O)CC(C)(C)C2 (stereo not drawn) | -9.7 | 5.8 | 0.1 | 1.0 | 2.5 | 61.9*
O=C(C1CCN(c2ccc(N3CCOCC3)nn2)CC1)N1CCc2ccccc2C1 | -4.6 | 1.7 | -2.5 | -2.3 | 1.9 | 95.2*
Cn1nc(C(F)(F)F)c(-c2ccccc2)c1NC(=O)CCC(=O)O | . | 2.1 | 2.8 | 7.1 | . | .
C/C(CCC(C)C)=N\NC(=O)COc1ccccc1-c1ccccc1 | 94.3* | 1.4 | -2.7 | -3.5 | 13.5 | -4.5
Cc1nn(-c2ccccc2)nc1C(=O)Nc1nnc(C(F)(F)F)s1 | . | 0.4 | -1.3 | 0.3 | . | .
COCCn1c(SCC(=O)Nc2ccc3c(c2)OCCO3)nnc1-c1c[nH]c2ccccc12 | -8.2 | 3.2 | -0.4 | -0.1 | 3.0 | -2.0
C=CCNC(=O)NC(=O)COC(=O)CNS(=O)(=O)c1ccc(F)c(F)c1F | 5.8 | -3.9 | -1.4 | -1.9 | 4.1 | -0.3
Cc1ccc(N2C(=O)[C@@H]3C(c4cccnc4)=NO[C@@H]3C2=O)c(C)c1 | . | 0.0 | -2.1 | -0.4 | . | .
CC(Nc1ccc(Br)cn1)c1cc(Cl)ccc1O (stereo not drawn) | -0.3 | 1.9 | -1.2 | -1.8 | 2.1 | 92.1*
O=C(Nc1nc2c(F)cc(F)cc2s1)c1ccccn1 | -17.9 | 5.5 | -4.7 | 3.5 | 4.8 | 97.6*
CNCc1ccccc1Sc1cccc2ccccc12 | 5.5 | 3.6 | 1.5 | -3.1 | 2.9 | 79.2*
